Assay results gathered from unrelated publications.
Compare with care: the assays were run in different laboratories. Values after ≈ are worked out from the molar mass of the structure shown.
Organism: Streptococcus pneumoniae
Read-out: microbial growth

| Compound | test | system | conditions | MIC [µg/mL] |
| --- | --- | --- | --- | --- |
| CN(C)[C@@H]1C(O)=C(C(N)=O)C(=O)[C@@]2(O)C(O)=C3C(=O)c4c(cc5ccc(CN6CC(C#N)C6)cc5c4O)C[C@H]3C[C@@H]12 | broth dilution | ATCC49619 | – | 0.5 (≈ 0.895 µM) |
| C[C@@H](O)[C@H]1C(=O)N2C(C(=O)O)=C(S[C@@H]3CN[C@H](C(=O)N(C)C)C3)[C@H](C)[C@H]12 | broth dilution | ATCC49619 | – | 0.25 (≈ 0.652 µM) |
| N=C(N)NN=Cc1ccc(OC/C=C\COc2ccc(C=NNC(=N)N)cc2)cc1 | – | D39 | 16 h | ≤ 3 |
| CN(C)[C@@H]1C(O)=C(C(N)=O)C(=O)[C@@]2(O)C(O)=C3C(=O)c4c(cc5cc(N)ccc5c4O)C[C@H]3C[C@@H]12 | broth dilution | ATCC49619 | – | 1 (≈ 2.09 µM) |
| O=C1NC(=S)S/C1=C\c1ccc(-c2ccc(N(c3ccccc3)c3ccccc3)cc2)c2ccccc12 | broth dilution | ATCC49619 | – | 1000 (≈ 1940 µM) |
| CN(C)c1ccc(O)c2c1C[C@H]1C[C@H]3[C@H](N(C)C)C(O)=C(C(N)=O)C(=O)[C@@]3(O)C(O)=C1C2=O | – | 157E | – | < 0.06 |
| O=[N+]([O-])c1ccc(O)c2ncccc12 | broth dilution | ATCC49619 | – | 8 (≈ 42.1 µM) |
| CN(C)[C@@H]1C(O)=C(C(N)=O)C(=O)[C@@]2(O)C(O)=C3C(=O)c4c(cc5ccc(-c6ccccc6)cc5c4O)C[C@H]3C[C@@H]12 | broth dilution | ATCC49619 | – | 32 (≈ 59.2 µM) |
| O=C1NC(=S)N/C1=C\c1ccc(-c2ccc(N(c3ccccc3)c3ccccc3)cc2)cc1 | broth dilution | ATCC49619 | – | > 1000 |
| COc1cc(Cc2cnc(N)nc2N)cc(OC)c1OC | broth dilution | – | 24 h | 0.25 (≈ 0.861 µM) |
| O=C1NC(=S)S/C1=C\c1ccc(-c2ccc(N(c3ccccc3)c3ccccc3)cc2)cc1 | broth dilution | ATCC49619 | – | 1000 (≈ 2150 µM) |
| CN(C)c1cc(NC(=O)CNC(C)(C)C)c(O)c2c1C[C@H]1C[C@H]3[C@H](N(C)C)C(O)=C(C(N)=O)C(=O)[C@@]3(O)C(O)=C1C2=O | – | 157E | – | < 0.06 |
| O=C(O)CN1C(=O)/C(=C/c2c3ccccc3c(-c3ccc(N(c4ccccc4)c4ccccc4)cc3)c3ccccc23)NC1=S | broth dilution | ATCC49619 | – | > 1000 |
| O=c1[nH]cc(F)c(=O)[nH]1 | broth dilution | – | 24 h | 0.125 (≈ 0.961 µM) |
